In ChEMBL document CHEMBL5365542, “Difluoromethyl-1,3,4-oxadiazoles Are Selective, Mechanism-Based, and Essentially Irreversible Inhibitors of Histone Deacetylase 6” (J Med Chem, 2023):
Numbering of substitutions follows the chain as printed. Active and inactive are the calls of the source. No cut-off for these calls is given here.

Key:
[1] = tested on: T1, Histone deacetylase 6 (Danio rerio), F8W4B7 [H574A]; experiment: Irreversible inhibition of Danio rerio HDAC6 H574A mutant catalytic domain 2 assessed as enzyme catalysed ring opening by measuring reduction in 2-(benzylamino)-N'-(2,2,2-trifluoroacetyl)pyrimidine-5-carbohydrazide formation at 100 uM incubated overnight by LC-MS analysis
T1 sequence (whole entry): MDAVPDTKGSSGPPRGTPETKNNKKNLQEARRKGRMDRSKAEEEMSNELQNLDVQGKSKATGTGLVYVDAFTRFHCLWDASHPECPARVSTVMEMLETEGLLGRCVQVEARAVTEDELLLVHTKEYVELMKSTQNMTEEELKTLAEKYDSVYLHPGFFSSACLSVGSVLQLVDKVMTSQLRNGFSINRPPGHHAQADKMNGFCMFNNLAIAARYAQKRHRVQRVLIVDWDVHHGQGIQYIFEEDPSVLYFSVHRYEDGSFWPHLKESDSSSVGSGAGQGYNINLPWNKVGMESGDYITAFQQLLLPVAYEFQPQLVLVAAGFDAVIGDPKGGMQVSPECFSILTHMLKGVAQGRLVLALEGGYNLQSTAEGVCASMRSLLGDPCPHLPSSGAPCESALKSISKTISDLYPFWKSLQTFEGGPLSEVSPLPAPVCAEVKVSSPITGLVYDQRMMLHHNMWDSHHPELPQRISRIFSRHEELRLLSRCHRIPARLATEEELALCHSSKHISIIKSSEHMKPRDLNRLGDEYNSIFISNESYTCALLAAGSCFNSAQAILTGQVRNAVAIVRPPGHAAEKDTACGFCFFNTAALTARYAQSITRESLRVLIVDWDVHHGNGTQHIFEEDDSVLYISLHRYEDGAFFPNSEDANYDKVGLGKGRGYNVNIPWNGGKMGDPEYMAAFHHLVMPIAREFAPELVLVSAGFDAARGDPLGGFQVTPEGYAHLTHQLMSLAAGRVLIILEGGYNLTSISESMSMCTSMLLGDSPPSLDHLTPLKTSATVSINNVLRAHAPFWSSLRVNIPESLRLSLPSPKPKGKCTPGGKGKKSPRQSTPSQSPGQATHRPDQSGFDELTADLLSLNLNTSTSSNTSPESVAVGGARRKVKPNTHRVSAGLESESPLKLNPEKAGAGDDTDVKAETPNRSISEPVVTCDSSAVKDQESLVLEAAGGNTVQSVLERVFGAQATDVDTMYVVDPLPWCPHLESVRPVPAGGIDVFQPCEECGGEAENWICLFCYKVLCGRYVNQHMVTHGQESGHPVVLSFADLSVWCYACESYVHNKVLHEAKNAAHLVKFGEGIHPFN
Summary of the method: (§1)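 Zebrafish HDAC6 CD2 mutants were made by site-directed mutagenesis and expressed in BL21(DE3). Enzyme at 50 μM was incubated overnight with 100 μM inhibitor in 50 mM HEPES pH 7.5, 100 mM KCl, 1 mM TCEP, 5% glycerol; an enzyme-free control was included. Protein was methanol-precipitated and filtered, and products were analysed by C18 UPLC-MS with a 2-min gradient.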

[2] = tested on: T1, Histone deacetylase 6 (Danio rerio), F8W4B7 [H574A]; experiment: Irreversible inhibition of Danio rerio HDAC6 H574A mutant catalytic domain 2 assessed as enzyme catalysed ring opening by measuring reduction in 2-(Benzylamino)-N'-(2,2-difluoroacetyl)pyrimidine-5-carbohydrazide formation at 100 uM incubated overnight by LC-MS analysis; summary of the method: as §1
[3] = molecular target: T2, Histone deacetylase 6 (Danio rerio) (UniProt F8W4B7); experiment: Irreversible inhibition of Danio rerio HDAC6 catalytic domain 2 assessed as enzyme catalysed ring opening by measuring 2-(Benzylamino)pyrimidine-5-carbohydrazide level at 100 uM incubated overnight by LC-MS analysis
T2 sequence (whole entry): T1 sequence (whole entry) with A574H
Summary of the method: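 Danio rerio HDAC6 catalytic domain 2 (zCD2), 50 μM, in 50 mM HEPES pH 7.5, 100 mM KCl, 1 mM TCEP, 5% glycerol, incubated overnight with 100 μM inhibitor (100 μL). Enzyme-free inhibitor controls run in parallel. Protein precipitated with methanol and filtered. Filtrate analysed by C18 reverse-phase UPLC-MS with a 2-min H2O/MeCN gradient.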

SMILES	inhibition [1]	inhibition [2]	Activity [3] [µM]
FC(F)(F)c1nnc(-c2cnc(NCc3ccccc3)nc2)o1	Active	Active	18
FC(F)c1nnc(-c2cnc(NCc3ccccc3)nc2)o1	Active	Active	9
